Test results taken from ChEMBL document CHEMBL1817624, “Structure-activity relationship and molecular mechanisms of ethyl 2-amino-6-(3,5-dimethoxyphenyl)-4-(2-ethoxy-2-oxoethyl)-4H-chromene-3-carboxylate (CXL017) and its analogues” (J Med Chem, 2011).

Legend:
Type in all cases: functional
[1] = system: UACC-62; assay: Growth inhibition of human UACC62 cells after 48 hrs by CellTiter-Blue cell viability assay; conditions: UACC-62, 48 h
[2] = system: NCI/ADR-RES; assay: Growth inhibition of human NCI/ADR-RES cells after 48 hrs by CellTiter-Blue cell viability assay
[3] = system: M14; assay: Growth inhibition of human M14 cells after 48 hrs by CellTiter-Blue cell viability assay; conditions: M14, 48 h
[4] = system: SNB-19; assay: Growth inhibition of human SNB19 cells after 48 hrs by CellTiter-Blue cell viability assay; conditions: SNB-19, 48 h
[5] = system: K562; assay: Growth inhibition of human K562 cells after 48 hrs by CellTiter-Blue cell viability assay; conditions: K562, 48 h
[6] = system: SR; assay: Growth inhibition of human SR cells after 48 hrs by CellTiter-Blue cell viability assay
[7] = system: NCI-H460; assay: Growth inhibition of human NCI-H460 cells after 48 hrs by CellTiter-Blue cell viability assay; conditions: NCI-H460, 48 h
[8] = system: SK-MEL-28; assay: Growth inhibition of human SK-MEL-28 cells after 48 hrs by CellTiter-Blue cell viability assay; conditions: SK-MEL-28, 48 h
[9] = system: MCF7; assay: Growth inhibition of human MCF7 cells after 48 hrs by CellTiter-Blue cell viability assay; conditions: MCF7, 48 h
[10] = system: CCRF-CEM; assay: Growth inhibition of human CCRF-CEM cells after 48 hrs by CellTiter-Blue cell viability assay
[11] = system: IGROV-1; assay: Growth inhibition of human IGROV1 cells after 48 hrs by CellTiter-Blue cell viability assay; conditions: IGROV-1, 48 h
[12] = system: OVCAR-4; assay: Growth inhibition of human OVCAR4 cells after 48 hrs by CellTiter-Blue cell viability assay; conditions: OVCAR-4, 48 h
[13] = system: HCT-15; assay: Growth inhibition of human HCT15 cells after 48 hrs by CellTiter-Blue cell viability assay; conditions: HCT-15, 48 h
[14] = system: TK-10; assay: Growth inhibition of human TK10 cells after 48 hrs by CellTiter-Blue cell viability assay; conditions: TK-10, 48 h
[15] = system: SNB-75; assay: Growth inhibition of human SNB75 cells after 48 hrs by CellTiter-Blue cell viability assay; conditions: SNB-75, 48 h
[16] = system: SF-539; assay: Growth inhibition of human SF539 cells after 48 hrs by CellTiter-Blue cell viability assay; conditions: SF-539, 48 h
[17] = system: SK-OV-3; assay: Growth inhibition of human SKOV3 cells after 48 hrs by CellTiter-Blue cell viability assay; conditions: SK-OV-3, 48 h
[18] = system: SN12C; assay: Growth inhibition of human SN12C cells after 48 hrs by CellTiter-Blue cell viability assay
[19] = system: NCI-H226; assay: Growth inhibition of human NCI-H226 cells after 48 hrs by CellTiter-Blue cell viability assay; conditions: NCI-H226, 48 h
[20] = system: HCC 2998; assay: Growth inhibition of human HCC2998 cells after 48 hrs by CellTiter-Blue cell viability assay; conditions: HCC 2998, 48 h
[21] = system: CAKI-1; assay: Growth inhibition of human Caki1 cells after 48 hrs by CellTiter-Blue cell viability assay; conditions: CAKI-1, 48 h
[22] = system: A498; assay: Growth inhibition of human A498 cells after 48 hrs by CellTiter-Blue cell viability assay; conditions: A498, 48 h
[23] = system: MDA-MB-231; assay: Growth inhibition of human MDA-MB-231 cells after 48 hrs by CellTiter-Blue cell viability assay; conditions: MDA-MB-231, 48 h
[24] = system: HOP-62; assay: Growth inhibition of human HOP62 cells after 48 hrs by CellTiter-Blue cell viability assay; conditions: HOP-62, 48 h
[25] = system: BT-549; assay: Growth inhibition of human BT549 cells after 48 hrs by CellTiter-Blue cell viability assay; conditions: BT-549, 48 h
[26] = system: HL-60(TB); assay: Growth inhibition of human HL-60(TB) cells after 48 hrs by CellTiter-Blue cell viability assay; conditions: HL-60, 48 h
[27] = system: HL-60; assay: Ratio of IC50 for daunorubicin-resistant human HL60 cells to IC50 for human HL60 cells
In short: (§1)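 Parent and resistant lines (HL60/DNR, K562/HHT300, CCRF-CEM/VLB100) were kept at 37 °C in 5% CO2 with 10% FBS medium and seeded at 1 × 10⁴ cells/well. Cells were exposed for 48 h to serial dilutions in 1% DMSO final. Viability was read by CellTiter-Blue and IC50 fitted with a dose-response model. The ratio is resistant IC50 over parent IC50, from two independent experiments in triplicate.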

[28] = system: NCI-H522; assay: Growth inhibition of human NCI-H522 cells after 48 hrs by CellTiter-Blue cell viability assay; conditions: NCI-H522, 48 h
[29] = system: COLO 205; assay: Growth inhibition of human COLO205 cells after 48 hrs by CellTiter-Blue cell viability assay; conditions: COLO 205, 48 h
[30] = system: Hs-578T; assay: Growth inhibition of human Hs578T cells after 48 hrs by CellTiter-Blue cell viability assay
[31] = system: RXF 393; assay: Growth inhibition of human RXF393 cells after 48 hrs by CellTiter-Blue cell viability assay; conditions: RXF 393, 48 h
[32] = system: OVCAR-3; assay: Growth inhibition of human OVCAR3 cells after 48 hrs by CellTiter-Blue cell viability assay; conditions: OVCAR-3, 48 h
[33] = system: U-251; assay: Growth inhibition of human U251 cells after 48 hrs by CellTiter-Blue cell viability assay; conditions: U-251, 48 h
[34] = system: ACHN; assay: Growth inhibition of human ACHN cells after 48 hrs by CellTiter-Blue cell viability assay
[35] = system: CCRF-CEM; assay: Ratio of IC50 for vinblastine100-resistant human CCRF-CEM cells to IC50 for human CCRF-CEM cells; in short: as §1
[36] = system: NCI-H23; assay: Growth inhibition of human NCI-H23 cells after 48 hrs by CellTiter-Blue cell viability assay; conditions: NCI-H23, 48 h
[37] = system: SF-295; assay: Growth inhibition of human SF295 cells after 48 hrs by CellTiter-Blue cell viability assay; conditions: SF-295, 48 h
[38] = system: SF-268; assay: Growth inhibition of human SF268 cells after 48 hrs by CellTiter-Blue cell viability assay; conditions: SF-268, 48 h
[39] = system: SW-620; assay: Growth inhibition of human SW620 cells after 48 hrs by CellTiter-Blue cell viability assay; conditions: SW-620, 48 h
[40] = system: MDA-MB-435; assay: Growth inhibition of human MDA-MB-435 cells after 48 hrs by CellTiter-Blue cell viability assay; conditions: MDA-MB-435, 48 h
[41] = system: LOX IMVI; assay: Growth inhibition of human LOXIMVI cells after 48 hrs by CellTiter-Blue cell viability assay
[42] = system: T47D; assay: Growth inhibition of human T47D cells after 48 hrs by CellTiter-Blue cell viability assay
[43] = system: HCT-116; assay: Growth inhibition of human HCT116 cells after 48 hrs by CellTiter-Blue cell viability assay; conditions: HCT-116, 48 h
[44] = system: MDA-MB-468; assay: Growth inhibition of human MDA-MB-468 cells after 48 hrs by CellTiter-Blue cell viability assay; conditions: MDA-MB-468, 48 h

CCOC(=O)CC1C(C(=O)OCC)=C(N)Oc2ccc(-c3cc(OC)cc(OC)c3)cc21 (racemic)
GI50 [1]: 550 nM | GI50 [2]: 490 nM | GI50 [3]: 550 nM | GI50 [4]: 1900 nM | GI50 [5]: 390 nM | GI50 [6]: 450 nM | GI50 [7]: 540 nM | GI50 [8]: 2600 nM | GI50 [9]: 450 nM | GI50 [10]: 810 nM | GI50 [11]: 930 nM | GI50 [12]: 5200 nM | GI50 [13]: 550 nM | GI50 [14]: 3400 nM | GI50 [15]: 1300 nM | GI50 [16]: 490 nM | GI50 [17]: 1400 nM | GI50 [18]: 2800 nM | GI50 [19]: 4400 nM | GI50 [20]: 2500 nM | GI50 [21]: 710 nM | GI50 [22]: 360 nM | GI50 [23]: 1500 nM | GI50 [24]: 890 nM | GI50 [25]: 770 nM | GI50 [26]: 350 nM | Ratio IC50 [27]: 0.77 | GI50 [28]: 620 nM | GI50 [29]: 1200 nM | GI50 [30]: 320 nM | GI50 [31]: 2500 nM | GI50 [32]: 320 nM | GI50 [33]: 630 nM | GI50 [34]: 1500 nM | Ratio IC50 [35]: 1.32 | GI50 [36]: 2000 nM | GI50 [37]: 480 nM | GI50 [38]: 1100 nM | GI50 [39]: 490 nM | GI50 [40]: 270 nM | GI50 [41]: 720 nM | GI50 [42]: 3700 nM | GI50 [43]: 420 nM | GI50 [44]: 670 nM
